Assay results reported in ChEMBL document CHEMBL1153305, “Preparation and characterization of N-(3-pyridinyl) spirocyclic diamines as ligands for nicotinic acetylcholine receptors” (Bioorg Med Chem Lett, 2009).
Calls of active or inactive are those of the source. The calls are words filed in the database; no cut-off is given here.

Columns and labels:
[1] = target: T1, Neuronal acetylcholine receptor; alpha3/beta4 (Homo sapiens, UniProt P30926+P32297); assay: Agonist activity at human […] nAChR expressed in human IMR32 cells assessed as calcium dynamics by FLIPR assay relative to nicotine; assay type: functional, cell-based; conditions: IMR-32
T1 sequence (P30926 whole entry): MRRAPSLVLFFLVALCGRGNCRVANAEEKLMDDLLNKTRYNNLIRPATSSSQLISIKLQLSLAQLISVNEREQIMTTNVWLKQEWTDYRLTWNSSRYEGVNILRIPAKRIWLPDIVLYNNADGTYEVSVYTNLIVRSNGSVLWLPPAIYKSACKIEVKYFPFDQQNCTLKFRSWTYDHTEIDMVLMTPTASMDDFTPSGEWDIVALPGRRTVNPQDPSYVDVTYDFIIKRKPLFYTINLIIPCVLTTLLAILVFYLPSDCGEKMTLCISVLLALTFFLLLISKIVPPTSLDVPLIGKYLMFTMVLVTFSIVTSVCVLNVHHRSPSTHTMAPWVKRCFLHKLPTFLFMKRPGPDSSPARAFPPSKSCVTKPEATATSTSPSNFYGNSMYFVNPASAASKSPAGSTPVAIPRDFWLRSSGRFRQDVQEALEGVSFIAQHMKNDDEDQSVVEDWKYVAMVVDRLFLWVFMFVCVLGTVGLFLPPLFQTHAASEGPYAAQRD
T1 sequence (P32297 whole entry): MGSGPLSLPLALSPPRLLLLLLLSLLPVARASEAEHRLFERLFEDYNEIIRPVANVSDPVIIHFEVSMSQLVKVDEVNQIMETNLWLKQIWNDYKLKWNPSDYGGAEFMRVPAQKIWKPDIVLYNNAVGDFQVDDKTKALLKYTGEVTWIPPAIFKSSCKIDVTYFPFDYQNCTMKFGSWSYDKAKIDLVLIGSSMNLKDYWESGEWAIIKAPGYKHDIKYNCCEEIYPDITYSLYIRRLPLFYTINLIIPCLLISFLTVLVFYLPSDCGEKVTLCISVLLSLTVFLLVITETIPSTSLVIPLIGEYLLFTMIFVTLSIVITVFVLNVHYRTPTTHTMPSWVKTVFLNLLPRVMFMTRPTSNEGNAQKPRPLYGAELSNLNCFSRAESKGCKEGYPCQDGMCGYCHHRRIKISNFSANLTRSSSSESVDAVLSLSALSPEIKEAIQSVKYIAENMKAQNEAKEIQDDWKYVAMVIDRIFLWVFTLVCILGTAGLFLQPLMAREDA
Procedure, shortened: (§1)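 Endogenous α3β4* nAChR in the human neuroblastoma line IMR-32. Agonism was measured as intracellular Ca2+ dynamics by FLIPR, testing up to 100 μM. Values are averages of six replicates.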

[2] = target: T2, Neuronal acetylcholine receptor; alpha4/beta2 (Homo sapiens, UniProt P17787+P43681); assay: Agonist activity at human recombinant alpha4beta2 nAChR expressed in human IMR32 cells assessed as calcium dynamics by FLIPR assay relative to nicotine; assay type: functional, cell-based
T2 sequence (P17787 whole entry): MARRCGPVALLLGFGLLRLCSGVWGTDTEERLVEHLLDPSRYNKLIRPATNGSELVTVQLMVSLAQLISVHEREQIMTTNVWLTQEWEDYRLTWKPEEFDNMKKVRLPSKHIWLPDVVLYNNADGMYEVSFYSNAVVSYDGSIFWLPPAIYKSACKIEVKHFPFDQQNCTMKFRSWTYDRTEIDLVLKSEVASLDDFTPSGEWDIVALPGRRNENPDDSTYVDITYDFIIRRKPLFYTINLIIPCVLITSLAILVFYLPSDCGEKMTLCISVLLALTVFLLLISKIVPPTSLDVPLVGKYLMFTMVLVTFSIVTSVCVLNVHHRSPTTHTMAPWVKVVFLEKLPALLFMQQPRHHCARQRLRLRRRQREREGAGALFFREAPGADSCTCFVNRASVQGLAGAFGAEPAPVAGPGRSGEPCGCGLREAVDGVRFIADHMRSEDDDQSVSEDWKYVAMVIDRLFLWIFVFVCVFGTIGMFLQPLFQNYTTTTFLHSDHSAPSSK
T2 sequence (P43681 whole entry): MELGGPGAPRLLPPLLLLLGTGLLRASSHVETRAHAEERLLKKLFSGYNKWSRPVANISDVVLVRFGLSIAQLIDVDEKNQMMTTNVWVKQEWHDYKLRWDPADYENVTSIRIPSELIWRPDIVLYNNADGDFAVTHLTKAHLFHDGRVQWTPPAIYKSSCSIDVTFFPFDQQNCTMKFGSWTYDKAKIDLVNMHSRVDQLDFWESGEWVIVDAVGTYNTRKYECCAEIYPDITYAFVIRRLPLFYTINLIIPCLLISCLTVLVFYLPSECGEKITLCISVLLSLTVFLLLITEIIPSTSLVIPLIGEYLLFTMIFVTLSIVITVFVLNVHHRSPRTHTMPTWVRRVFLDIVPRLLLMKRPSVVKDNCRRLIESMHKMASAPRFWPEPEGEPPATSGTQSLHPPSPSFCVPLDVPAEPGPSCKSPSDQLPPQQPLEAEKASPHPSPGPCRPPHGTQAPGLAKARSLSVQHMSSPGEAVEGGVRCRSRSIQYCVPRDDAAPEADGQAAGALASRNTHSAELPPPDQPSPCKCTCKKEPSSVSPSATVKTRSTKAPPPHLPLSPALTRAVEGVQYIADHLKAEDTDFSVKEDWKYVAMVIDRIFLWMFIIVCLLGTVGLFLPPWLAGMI
Procedure, shortened: (§2)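 A cell line expressing human recombinant α4β2 nAChR. Agonism was read as intracellular Ca2+ dynamics by FLIPR. Values are averages of six replicates.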

[3] = tested on: Mus musculus; assay: Analgesic activity in mouse at 62 umol/kg, ip; assay type: functional, organism-based
Procedure, shortened: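 Mouse hot plate analgesia model. The compound was given ip, with 62 μmol/kg as the highest dose tested.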

[4] = target: T1, Neuronal acetylcholine receptor; alpha3/beta4; assay: Agonist activity at human […] nAChR expressed in human IMR32 cells assessed as calcium dynamics by FLIPR assay; assay type: functional, cell-based, IMR-32; procedure, shortened: as §1
[5] = target: Neuronal acetylcholine receptor; alpha4/beta2 (Rattus norvegicus, UniProt P09483+P12390); assay: Displacement of [3H]cytisine from alpha4beta2 nAChR in rat brain membrane; assay type: cell membranes
Chain of Neuronal acetylcholine receptor; alpha4/beta2 (Rattus norvegicus, UniProt P09483+P12390) (P09483 whole entry): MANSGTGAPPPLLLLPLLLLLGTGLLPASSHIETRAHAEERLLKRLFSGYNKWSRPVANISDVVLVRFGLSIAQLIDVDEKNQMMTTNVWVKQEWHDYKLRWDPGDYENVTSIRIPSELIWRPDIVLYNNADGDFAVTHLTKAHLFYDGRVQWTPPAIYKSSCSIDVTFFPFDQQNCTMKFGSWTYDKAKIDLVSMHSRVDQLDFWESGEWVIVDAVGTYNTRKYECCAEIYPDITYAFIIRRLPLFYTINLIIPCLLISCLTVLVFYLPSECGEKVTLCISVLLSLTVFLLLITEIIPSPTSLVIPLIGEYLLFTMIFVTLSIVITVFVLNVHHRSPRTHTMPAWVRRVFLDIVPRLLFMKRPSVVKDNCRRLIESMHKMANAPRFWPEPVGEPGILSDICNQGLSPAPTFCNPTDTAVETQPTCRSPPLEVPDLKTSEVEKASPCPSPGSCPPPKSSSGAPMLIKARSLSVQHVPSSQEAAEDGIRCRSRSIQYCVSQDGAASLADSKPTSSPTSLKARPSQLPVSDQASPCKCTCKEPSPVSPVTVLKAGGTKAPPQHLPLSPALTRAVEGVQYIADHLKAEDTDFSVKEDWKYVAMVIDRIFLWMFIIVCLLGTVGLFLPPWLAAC
Chain of Neuronal acetylcholine receptor; alpha4/beta2 (Rattus norvegicus, UniProt P09483+P12390) (P12390 whole entry): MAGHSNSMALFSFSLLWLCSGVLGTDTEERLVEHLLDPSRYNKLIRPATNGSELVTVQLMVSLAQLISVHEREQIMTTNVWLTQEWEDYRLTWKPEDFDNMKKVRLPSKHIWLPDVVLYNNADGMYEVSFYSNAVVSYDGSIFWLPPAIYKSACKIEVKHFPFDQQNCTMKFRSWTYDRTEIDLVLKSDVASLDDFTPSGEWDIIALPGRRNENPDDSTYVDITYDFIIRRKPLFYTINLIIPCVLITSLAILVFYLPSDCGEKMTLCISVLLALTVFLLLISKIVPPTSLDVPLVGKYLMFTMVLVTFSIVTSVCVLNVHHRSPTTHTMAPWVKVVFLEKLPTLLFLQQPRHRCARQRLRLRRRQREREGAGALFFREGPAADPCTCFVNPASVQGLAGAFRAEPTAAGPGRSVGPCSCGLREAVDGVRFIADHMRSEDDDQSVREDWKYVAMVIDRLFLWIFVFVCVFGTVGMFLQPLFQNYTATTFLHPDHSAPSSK

[6] = target: T2, Neuronal acetylcholine receptor; alpha4/beta2; assay: Agonist activity at human recombinant alpha4beta2 nAChR expressed in human IMR32 cells assessed as calcium dynamics by FLIPR assay; assay type: functional, cell-based; procedure, shortened: as §2
[7] = tested on: Mus musculus; assay: Analgesic activity in mouse assessed hypolocomotion at 65 umol/kg, ip; assay type: functional, organism-based
[8] = tested on: Mus musculus; assay: Decrease in body temperature in mouse at 65 umol/kg, ip; assay type: functional, organism-based
[9] = tested on: Mus musculus; assay: Toxicity in mouse assessed as behavioral effect at 65 mg/kg, ip; assay type: organism-based; parameters: dose 65 mg/kg, route intraperitoneal; conditions: in vivo

| SMILES | Activity [1] | Activity [2] | Activity [3] | EC50 [4] | Ki [5] | EC50 [6] | Activity [7] | Activity [8] | Activity [9] |
| --- | --- | --- | --- | --- | --- | --- | --- | --- | --- |
| Clc1ccc(C2CC3CCC2N3)cn1 (stereo not drawn) | 132% | 154% |  |  |  |  |  |  |  |
| Clc1ccc(N2CCC3(CCN3)C2)cn1 (stereo not drawn) | 23% | 48% | Active | 6900 nM | 21 nM | 2500 nM | Active | Active |  |
| c1cncc(N2CCC3(CCN3)C2)c1 (stereo not drawn) | 4% | 44% |  | > 100000 nM | 11 nM | 25000 nM |  |  | Non-toxic |
| c1cncc(N2CCC3(CCCN3)C2)c1 (stereo not drawn) [TC-2216] | 15% | 20% |  | > 100000 nM | 33 nM | > 100000 nM |  |  |  |
| c1cncc(N2CC3CC2CN3)c1 (stereo not drawn) | 108% |  |  | 6400 nM |  |  |  |  |  |
| Clc1ccc(N2CCC3(CCCN3)C2)cn1 (stereo not drawn) | 8% | 6% |  | > 100000 nM | 48 nM | > 100000 nM |  |  |  |
| Clc1ccc(OC[C@H]2CCN2)cn1 [TEBANICLINE] | 169% | 115% |  | 190 nM | 0.048 nM | 20 nM |  |  |  |
| Clc1ccc(N2CCC3(CCNC3)C2)cn1 (stereo not drawn) | 2% | 9% |  | > 100000 nM | 240 nM | > 100000 nM |  |  |  |
| c1cncc(N2CC3CNC3C2)c1 (stereo not drawn) | 90% | 122% |  | 6100 nM | 1.2 nM | 1600 nM |  |  |  |
| c1cncc(N2CCC3(CCNC3)C2)c1 (stereo not drawn) | 10% | 4% |  | > 100000 nM | 74 nM | > 100000 nM |  |  |  |
